According to ChEMBL document CHEMBL1121728, “Synthesis and antitumor activity of an acyclonucleoside derivative of 5-fluorouracil” (1981):

Tests used:
L1210 [1] = assay: Inhibition against L1210 mouse leukemia cells; No effect; type: functional; conditions: read-out: ID50 (the source's name)
L1210 [2] = assay: Inhibition against L1210 mouse leukemia cells; Inactive; type: functional; conditions: read-out: ID50 (the source's name)
P388 [3] = assay: Compound was evaluated for the 7-day percent change in weight of mice infected with P388 leukemia at a dose of 50 […] in q.d. 1-4 schedule; type: functional, Mus musculus
Method in brief: (§1)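 Male B6D2F₁J mice in groups of five received 10⁶ P388 cells ip on day 0. Compound was then given ip in water on the stated schedule. Body weights were taken on days 1 and 7, and the change is expressed as a percentage. Survival was also recorded as percent increase in life span.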

P388 [4] = assay: 7-day weight change in mice infected with P388 leukemia at a dose of 60 […] in q.d. 1-9 schedule
P388 [5] = assay: Compound was evaluated for the 7-day percent change in weight of mice infected with P388 leukemia at a dose of 100 […] in q.d. 1-4 schedule; type: functional, Mus musculus; method in brief: as §1
P388 [6] = assay: Compound was evaluated for the 7-day percent change in weight of mice infected with P388 leukemia at a dose of 240 […] in q.d. 1-9 schedule; type: functional, Mus musculus; method in brief: as §1
P388 [7] = assay: Compound was evaluated for the median survival time of mice infected with P388 leukemia at a dose of 200 […] in b.i.d. x 4 schedule; type: functional, Mus musculus
Method in brief: (§2)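 Male B6D2F1J mice, five per group, received 10^6 P388 leukemia cells ip on day 0. Treatment was ip in water on q.d. 1-4, b.i.d. × 4 or q.d. 1-9 schedules. Survival was recorded, and increase in life span (ILS) was calculated relative to untreated controls. Toxicity was judged by weight loss.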

P388 [8] = assay: Compound was evaluated for the median survival time of mice infected with P388 leukemia at a dose of 400 […] in b.i.d. x 4 schedule; type: functional, Mus musculus; method in brief: as §2
P388 [9] = assay: Compound was evaluated for the median survival time of mice infected with P388 leukemia at a dose of 200 […] in q.d. 1-4 schedule; type: functional, Mus musculus; method in brief: as §2
P388 [10] = assay: Compound was evaluated for the 7-day percent change in weight of mice infected with P388 leukemia at a dose of 120 […] in q.d. 1-9 schedule; type: functional, Mus musculus; method in brief: as §1
P388 [11] = assay: Compound was evaluated for the median survival time of mice infected with P388 leukemia at a dose of 100 […] in b.i.d. x 4 schedule; type: functional, Mus musculus; method in brief: as §2
P388 [12] = assay: Compound was evaluated for the median survival time of mice infected with P388 leukemia at a dose of 50 […] in b.i.d. x 4 schedule; type: functional, Mus musculus; method in brief: as §2
P388 [13] = assay: Compound was evaluated for the median survival time of mice infected with P388 leukemia at a dose of 100 […] in q.d. 1-4 schedule; type: functional, Mus musculus; method in brief: as §2
P388 [14] = assay: Compound was evaluated for the median survival time of mice infected with P388 leukemia at a dose of 60 […] in q.d. 1-9 schedule; type: functional, Mus musculus; method in brief: as §2
P388 [15] = assay: Compound was evaluated for the 7-day percent change in weight of mice infected with P388 leukemia at a dose of 400 […] in b.i.d. x 4 schedule; type: functional, Mus musculus; method in brief: as §1
P388 [16] = assay: Compound was evaluated for the 7-day percent change in weight of mice infected with P388 leukemia at a dose of 200 […] in q.d. 1-4 schedule; type: functional, Mus musculus; method in brief: as §1
L1210 [17] = assay: Inhibition against L1210 mouse leukemia cells; type: functional; conditions: read-out: ID50 (the source's name)
Method in brief: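 Growth inhibition of L1210 mouse leukemia cells in culture, reported as ID50 (molar concentration).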

P388 [18] = assay: Compound was evaluated for the median survival time of mice infected with P388 leukemia at a dose of 120 […] in q.d. 1-9 schedule; type: functional, Mus musculus; method in brief: as §2
P388 [19] = assay: Compound was evaluated for the 7-day percent change in weight of mice infected with P388 leukemia at a dose of 50 […] in b.i.d. x 4 schedule; type: functional, Mus musculus; method in brief: as §1
P388 [20] = assay: Compound was evaluated for the 7-day percent change in weight of mice infected with P388 leukemia at a dose of 100 […] in b.i.d. x 4 schedule; type: functional, Mus musculus; method in brief: as §1
P388 [21] = assay: Compound was evaluated for the median survival time of mice infected with P388 leukemia at a dose of 240 […] in q.d. 1-9 schedule; type: functional, Mus musculus; method in brief: as §2
P388 [22] = assay: Compound was evaluated for the 7-day percent change in weight of mice infected with P388 leukemia at a dose of 200 […] in b.i.d. x 4 schedule; type: functional, Mus musculus; method in brief: as §1
P388 [23] = assay: Percent increase in survival of P388 leukemic mice at a compound dose 400 mg/kg (b.i.d. x 4) or 240 mg/kg (q.d. 1-9) was given intraperitoneally in water; type: functional, Mus musculus; method in brief: as §2
P388 [24] = assay: Compound was evaluated for the median survival time of mice infected with P388 leukemia at a dose of 50 […] in q.d. 1-4 schedule; type: functional, Mus musculus; method in brief: as §2
P388 [25] = assay: Compound was evaluated for the 7-day percent change in weight of mice infected with P388 leukemia at a dose of 40 […] in q.d. 1-9 schedule; type: functional, Mus musculus
Method in brief: (§3)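 Groups of five male B6D2F1J mice were inoculated ip with 10^6 P388 cells on day 0. Drugs were given ip in water on q.d. 1-4, b.i.d. × 4 or q.d. 1-9 schedules. Animals were weighed on days 1 and 7, and weight change was expressed as a percentage.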

P388 [26] = assay: Compound was evaluated for the 7-day percent change in weight of mice infected with P388 leukemia at a dose of 20 […] in q.d. 1-4 schedule; type: functional, Mus musculus; method in brief: as §3
P388 [27] = assay: Compound was evaluated for the 7-day percent change in weight of mice infected with P388 leukemia at a dose of 40 […] in q.d. 1-4 schedule; type: functional, Mus musculus; method in brief: as §3
P388 [28] = assay: Compound was evaluated for the median survival time of mice infected with P388 leukemia at a dose of 20 […] in q.d. 1-4 schedule; type: functional, Mus musculus; method in brief: as §2
P388 [29] = assay: Compound was evaluated for the median survival time of mice infected with P388 leukemia at a dose of 20 […] in q.d. 1-9 schedule; type: functional, Mus musculus; method in brief: as §2
P388 [30] = assay: Percent increase in life span against mice infected with P388 leukemia at a dose of 20 […] in q.d. 1-9 schedule; type: functional, Mus musculus; method in brief: as §2
P388 [31] = assay: Compound was evaluated for the median survival time of mice infected with P388 leukemia at a dose of 20 […] in b.i.d. x 4 schedule; type: functional, Mus musculus; method in brief: as §2
P388 [32] = assay: Compound was evaluated for the median survival time of mice infected with P388 leukemia at a dose of 40 […] in q.d. 1-9 schedule; type: functional, Mus musculus; method in brief: as §2
P388 [33] = assay: Compound was evaluated for the median survival time of mice infected with P388 leukemia at a dose of 40 […] in q.d. 1-4 schedule; type: functional, Mus musculus; method in brief: as §2
P388 [34] = assay: Compound was evaluated for the median survival time of mice infected with P388 leukemia at a dose of 40 […] in b.i.d. x 4 schedule; type: functional, Mus musculus
P388 [35] = assay: Compound was evaluated for the 7-day percent change in weight of mice infected with P388 leukemia at a dose of 40 […] in b.i.d. x 4 schedule; type: functional, Mus musculus; method in brief: as §3
P388 [36] = assay: Compound was evaluated for the 7-day percent change in weight of mice infected with P388 leukemia at a dose of 20 […] in b.i.d. x 4 schedule; type: functional, Mus musculus; method in brief: as §3

O=c1[nH]c(=O)n(COCCO)cc1I gave an IC50 (L1210 [1]) of 1000 µM.
In the case of Nc1nc(=O)n(COCCO)cc1F, the IC50 (L1210 [2]) is reported as 100 µM.
With O=c1[nH]c(=O)n(COCCO)cc1F the Weight change (P388 [3]) was 7%, the 7-day weight change (P388 [4]) was 8% and the Weight change (P388 [5]) was 6%. It also gave a Weight change (P388 [6]) of 0%, a Median survival (P388 [7]) of 20 days and a Median survival (P388 [8]) of 21 days. For the same compound, the Median survival (P388 [9]) was 17 days, the Weight change (P388 [10]) was 0% and the Median survival (P388 [11]) was 17 days. It also gave a Median survival (P388 [12]) of 16 days, a Median survival (P388 [13]) of 15 days and a Median survival (P388 [14]) of 16 days. The Weight change (P388 [15]) was 0%, the Weight change (P388 [16]) was 6% and the IC50 (L1210 [17]) was 17 µM. For the same compound, the Median survival (P388 [18]) was 18 days, the Weight change (P388 [19]) was 5% and the Weight change (P388 [20]) was 4%. The Median survival (P388 [21]) was 21 days, the Weight change (P388 [22]) was 4% and the Increase (P388 [23]) was 75%. It also gave a Median survival (P388 [24]) of 14 days.
Work on O=c1[nH]c(=O)n(COCCO)cc1Br yielded an IC50 (L1210 [1]) of 1000 µM.
For O=c1[nH]cc(F)c(=O)[nH]1 [FLUOROURACIL], the Weight change (P388 [25]) was -23%, the Weight change (P388 [26]) was -5% and the Weight change (P388 [27]) was -29%. The Median survival (P388 [28]) was 23 days, the Median survival (P388 [29]) was 21 days and the Weight change (P388 [30]) was -2%. It also gave a Median survival (P388 [31]) of 19 days, a Median survival (P388 [32]) of 12 days and a Median survival (P388 [33]) of 10 days. For the same compound, the IC50 (L1210 [17]) was 1 µM, the Median survival (P388 [34]) was 12 days and the Weight change (P388 [35]) was -12%. The Weight change (P388 [36]) was 9%.
